In PubChem BioAssay AID617 (SRMLSC, 2007):
Hit rate of the full screen: of about 1,300 compounds, about 1,200 (92%) were called active. No rule for the calls is given here. So high a share suggests a set chosen from earlier hits. Not all results are given here. Results with a measured potency or affinity are listed apart.

assay: growth inhibitors of E. coli tolC mutant, dose response, strain BW25113 ΔtolC::kan (AID 617); conditions: OD615, at 100 µM (top of the series); growth inhibition: at the top concentration
Outline: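 System – E. coli BW25113 ΔtolC::kan bacteria · Input – inoculum from 1:1000-diluted 1.5 h subculture · Buffer or medium – LB plus kanamycin · Compound – serial dilution series of compound · Timing – bacterial growth with compound for 20 h, 37 °C · Measured by – OD615 · Read-out basis – growth-inhibition IC50 from four-parameter logistic curve, bounds set to 0% and 100% · Benchmarks – chloramphenicol 30 µM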

Growth inhibition, inactive:
O=C(COc1ccc(Cl)cc1)Nc1nc(-c2cccs2)cs1 4.58%, COc1cc(C(=O)Nc2nc(-c3cccs3)cs2)cc(OC)c1OC -4.94%, CC(C)n1c(C(=O)OCC(=O)NCc2ccc3c(c2)OCO3)cc2occc21 2.76% [OD615, at 50 µM], CCOC(=O)c1c(N)sc2c(OC)c(Br)ccc12 6.86%, O=C(C1CCN(Cc2cc(Cl)ccc2O)CC1)N1CCN(Cc2ccccc2)CC1 17.7%, CCCCCCn1c(CN2CCCC(C)C2)nc2c1c(=O)n(C)c(=O)n2C (stereo not drawn) 13.4%, Cc1ccc(N(CC(=O)Nc2ccc3c(c2)OCCO3)S(=O)(=O)c2c(C)noc2C)cc1 -0.82%, COc1ccccc1N1CCN(C(=O)c2oc3cc(C)c(C)cc3c2C)CC1 9.06%, COc1ccccc1N1CCN(C(=O)c2cc(-c3ccc(Br)cc3)on2)CC1 9.47%, Cc1ccc(-c2noc(CCC(=O)N3CCN(c4cccc(C(F)(F)F)c4)CC3)n2)cc1 14.7%, Cc1ccc(-c2nnn(CC(=O)N(Cc3cccs3)C(C(=O)NC(C)(C)C)c3ccco3)n2)o1 (stereo not drawn) 1.07%, Cc1ccc(-c2noc(CN3CCN(c4ccccc4F)CC3)n2)cc1 -0.74%, C=C(C)COc1ccc(-c2[nH]ncc2-c2ccc(OC)c(OC)c2)c(O)c1 -0.5%, COc1ccc(-c2cnc(N)n2CC2CCCO2)cc1 (stereo not drawn) 14.5%, COc1cc(OC)cc(-n2nnnc2SCC(=O)N2CCCc3ccccc32)c1 19.5%, Cn1c(-c2ccc3c(c2)OCO3)cnc1N -13.1%, CCCCCc1c(C)nc(Nc2ccccc2)[nH]c1=O 15.3% [OD615, at 50 µM], Cc1nn(-c2ccccc2)c2[nH]c(=O)c(CNCc3ccc4c(c3)OCO4)cc12 -1.75%, CCOC(=O)C1(N(CC)CC)Sc2cc(C)ccc2NC1=O (stereo not drawn) -1.68%, Cc1cc(=O)oc2c1ccc1oc(/C(=N/O)c3ccccc3)c(C)c12 16.5% [OD615, at 50 µM], CN(C)Cc1nc2c(c(=O)[nH]1)C1(CCCCC1)Cc1ccccc1-2 11.3%, Clc1ccc(Cn2ncc3c(N4CCCCC4)ncnc32)c(Cl)c1 13.9%, COc1ccc(-c2csc(N(CC3CCCO3)C(=O)c3ccco3)n2)cc1 (stereo not drawn) 9.23%, CN1/C(=C\C(=O)c2cccs2)Sc2ccccc21 13.4%, CCOC(=O)c1ccc(NS(=O)(=O)c2ccc(SC)cc2)cc1 5.09%, O=C(c1cc(C2CC2)on1)N1CCN(C(c2ccccc2)c2ccccc2)CC1 -3.08%, CC(C)n1c2ccccc2c2nc3ccccc3nc21 10.9%, CCOC(=O)C1CCN(Cc2cn[nH]c2-c2ccc(C)cc2)CC1 -2.61%
